Assay results collected from several papers.
Protocols differ between the studies behind these lines.
KEAP1: Kelch-like ECH-associated protein 1 (KEAP1, Homo sapiens, UniProt Q14145)
folP: Dihydropteroate synthase (folP, Bacteria, UniProt P0AC13)
NR4A1: Nuclear receptor subfamily 4immunitygroup A member 1 (NR4A1, Homo sapiens, UniProt P22736)

SMILES	target	read-out	mode	technique	time	measurement	result
O=C(O)/C=C/c1ccc(O)c(O)c1	KEAP1	binding		SPR		Kd	4.9 µM
C=CS(=O)(=O)c1ccc(Nc2nc(OCC3CCCCC3)c3nc[nH]c3n2)cc1	KEAP1	binding		SPR		Kd	0.2 µM
OC[C@H]1OC(O)[C@H](O)[C@@H](O)[C@@H]1O (some centres unmarked)	ATP-dependent RNA helicase DDX18 (Homo sapiens, UniProt Q9NVP1)	binding		MST		Kd	77.2 µM
N=C(N)NCCCC(=O)O	Alkaline phosphatase, tissue-nonspecific isozyme (ALPL, Homo sapiens, UniProt P05186)	binding		ITC		Kd	2 µM
CC(=O)OCc1nn(C)c2nc(N)[nH]c(=O)c2c1=O	folP	binding		SPR		Kd	0.0148 µM
CN(Cc1cnc2nc(N)nc(N)c2n1)c1ccc(C(=O)N[C@@H](CCC(=O)O)C(=O)O)cc1	Solute carrier organic anion transporter family member 1B3 (SLCO1B3, Homo sapiens, UniProt Q9NPD5, M233I)	transporter uptake	inhibitor	radiometric	2 min	IC50	> 100 µM
CCOC(=O)C(C)c1n[nH]c2nc(N)[nH]c(=O)c2c1=O (centres unmarked)	folP	binding		SPR		Kd	0.199 µM
CCCCCCCCC(=O)c1cc(O)c(O)c(O)c1	NR4A1	binding		ITC		Kd	3.7 µM
COc1cccc2c1C(=O)c1c(O)c3c(c(O)c1C2=O)C[C@@](O)(C(=O)CO)C[C@@H]3O[C@H]1C[C@H](N)[C@H](O)[C@H](C)O1	Solute carrier organic anion transporter family member 1B3 (SLCO1B3, Homo sapiens, UniProt Q9NPD5)	transporter uptake	inhibitor	radiometric	2 min	IC50	7.7 µM
COc1cccc2c(Nc3ccc4[nH]c(C(=O)N/N=C/c5ccc(SC)cc5)cc4c3)cc(C)nc12	NR4A1	binding		ITC		Kd	2.3 µM
NC(=O)c1ncn([C@@H]2O[C@H](CO)[C@@H](O)[C@H]2O)n1	5'-AMP-activated protein kinase catalytic subunit alpha-1 (PRKAA1, Homo sapiens, UniProt Q13131)	binding		SPR		Kd	6.75 µM
